An excerpt weighted towards active compounds, which were near 2.3% of everything screened.
SR-BI DiI-HDL act = activators of SR-BI mediated DiI-HDL uptake, primary screen, ldlA[mSR-BI] CHO cells, DiI fluorescence; 3 h; 100 = double the neutral-control signal; activation, % at 12.5 µM; 0.096% of 320,000 active;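 active = mean replicate activation of at least 60% and every replicate at or above 60%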
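Material: SR-BI-overexpressing, LDLR-lacking CHO cells; schedule: compound exposure 3 h, 37 °C; reagent: DiI-labelled HDL at 10 µg/mL final; technique: bottom-read fluorescence, 550/595 nm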
CAL PDZ FP-1 = CAL PDZ peptide-binding inhibitors, primary screen, biochemical, fluorescence polarization, Cer-tagged CAL PDZ, HTS | Golgi-associated PDZ and coiled-coil motif-containing protein (Homo sapiens), Q9HD26 | purified CAL PDZ, TMR-peptide fluorescence polarization, 1 h | inhibition, % at 20 µM | 0.02% of 330,000 active;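 active = highest replicate inhibition of at least 40%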
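Material: tagged CAL PDZ domain; buffer or medium: 25 mM sodium phosphate pH 7.4, 150 mM NaCl, TCEP, IgG, Thesit; compound dosing: single point, 20 µM; schedule: 1 h incubation at room temperature before polarization reading; measured by: FP readout, S and P plane fluorescence; read-out basis: percent inhibition from loss of millipolarization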
SR-BI HDL uptake = inhibitors of SR-BI mediated HDL lipid uptake, primary screen, ldlA[mSR-BI] cells, fluorescence, single point. ldlA[mSR-BI] CHO cells, DiI-HDL uptake fluorescence, 3 h. 0.96% of 320,000 active. inhibition, % at 12.5 µM. AID 488896, 2010. Scavenger receptor class B member 1 (Mus musculus), Q61009;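 active = mean replicate inhibition of at least 70% and a set share of replicates each scoring 70 or more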
Target sequence (Q61009 whole entry, looked up): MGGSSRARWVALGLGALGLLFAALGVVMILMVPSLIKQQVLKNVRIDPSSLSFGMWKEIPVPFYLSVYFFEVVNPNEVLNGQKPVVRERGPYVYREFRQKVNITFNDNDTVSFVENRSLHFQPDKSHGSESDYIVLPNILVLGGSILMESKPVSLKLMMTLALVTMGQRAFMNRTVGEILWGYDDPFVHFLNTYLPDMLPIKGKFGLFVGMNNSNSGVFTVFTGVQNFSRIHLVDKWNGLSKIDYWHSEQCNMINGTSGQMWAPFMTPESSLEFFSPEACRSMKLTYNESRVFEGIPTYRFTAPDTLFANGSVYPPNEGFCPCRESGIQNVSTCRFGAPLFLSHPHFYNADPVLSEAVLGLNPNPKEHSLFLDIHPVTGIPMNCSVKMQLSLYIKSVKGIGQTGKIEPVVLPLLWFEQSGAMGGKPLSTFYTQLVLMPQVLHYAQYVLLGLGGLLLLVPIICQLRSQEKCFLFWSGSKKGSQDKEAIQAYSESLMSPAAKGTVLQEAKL
ATG4B inh = ATG4B protease inhibitors, primary screen, biochemical, fluorescence, uHTS | 0.51% of 340,000 active | ATG4B cleavage of LC3-PLA2, NBD-HPC fluorescence, 1 h | inhibition, % at 8.33 µM | Cysteine protease ATG4B (Homo sapiens), Q9Y4P1 | AID 504462, 2011; in the data active = inhibition above about 40%
CAL PDZ FP-2 = untagged CAL PDZ binding inhibitors, primary screen, biochemical, fluorescence polarization, HTS; inhibition, % at 24.9 µM; AID 602252, 2012; purified CAL PDZ, TMR-peptide fluorescence polarization, 1 h; 0.92% of 300,000 active; Golgi-associated PDZ and coiled-coil motif-containing protein (Homo sapiens), Q9HD26;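 active = mean inhibition of at least 30% with at least half of replicates also reaching 30%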
ATG4B conf = ATG4B protease inhibitors, retest, confirmation, biochemical, fluorescence, single concentration; shares compounds with ATG4B inh; ATG4B protease fluorescent substrate cleavage assay; inhibition, % at 8.33 µM; 92% of 320 active; AID 504757, 2011; in the data active = inhibition above about 39%
PLA2 counter = PLA2 enzyme inhibition, counter-screen for ATG4B inhibitor project, biochemical, single concentration, uHTS hits. inhibition, % at 8.33 µM. 66% of 1,600 active. AID 588402, 2011. shares compounds with ATG4B inh. purified PLA2, NBD-C6-HPC fluorescence, 45 min; in the data active = inhibition above about 50%
Target sequence (P04054 whole entry, looked up): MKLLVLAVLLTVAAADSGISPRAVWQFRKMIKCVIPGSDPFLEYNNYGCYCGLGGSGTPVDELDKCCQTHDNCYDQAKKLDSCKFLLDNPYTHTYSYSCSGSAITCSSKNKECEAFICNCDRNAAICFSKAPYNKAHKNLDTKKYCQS
Large screens that a line does not name were inactive (follow-up assays come after a bar, where shown).

C/C(=N\NC(=S)NC(C)C)c1ccc(Cl)s1	none
Cc1noc(C)c1C(=O)OCC(=O)Nc1ccc(S(N)(=O)=O)cc1	none
O=Cc1cccc(OCc2cccc3ccccc23)c1	ATG4B inh 61 | PLA2 counter 73
Cc1oc(-c2ccccc2Cl)nc1CS(=O)CC(=O)NCc1ccccc1Cl (configuration not stated)	ATG4B inh 46 | ATG4B conf 60 | PLA2 counter inactive
CC(=O)c1nn(-c2ccc(C(F)(F)F)cc2)c(=O)[nH]c1=O	none (no result: SR-BI DiI-HDL act, CAL PDZ FP-1, SR-BI HDL uptake)
O=C(N/N=C/c1ccc(-c2ccc(Cl)c(C(=O)O)c2)o1)c1cc2c(ccc3ccccc32)o1	ATG4B inh 42 (no result: SR-BI DiI-HDL act, SR-BI HDL uptake) | PLA2 counter 63
O=S(=O)(Cc1ccccc1)CS(=O)(=O)Cc1ccccc1	none
O=C(NCc1cccc(Cl)c1)c1ccc(S(=O)(=O)Nc2cccc(C(F)(F)F)c2)cc1	ATG4B inh 58 | PLA2 counter 60
O=C(Cc1cccc(C(F)(F)F)c1)NCc1cccc(Cl)c1	none
COc1ccc(S(=O)(=O)N2CCC(C(=O)NC3CCCCC3)CC2)cc1OC	none
O=C(c1ccccc1)N1CCOC12CCN(c1ncc(C(F)(F)F)cc1Cl)CC2	none
O=C(CSc1ccc2ccccc2c1)Nc1ncccn1	none
Cc1cccc(C)c1NC(=O)c1ccc2c(c1)CCN2S(C)(=O)=O	none (no result: CAL PDZ FP-2)
COc1ccccc1N1CCN(S(=O)(=O)c2ccc3nc(-c4ccccc4)[nH]c3c2)CC1	ATG4B inh 59 | PLA2 counter 58
COc1cc(NC(=S)NC(=O)c2ccccc2C)ccc1NC(=O)c1cccs1	none
O=C(O)COc1ccc(-c2nc(-c3ccccc3)c(-c3ccccc3)[nH]2)cc1	ATG4B inh 48 (no result: CAL PDZ FP-2) | PLA2 counter 59
COc1cc(/C=C/C(O)=C/C(=O)/C=C/c2ccc(O)cc2)ccc1O	ATG4B inh 48.4 | PLA2 counter inactive
CN(C)S(=O)(=O)NCC1CCCN(Cc2ccc(-c3ccccc3)cc2)C1 (configuration not stated)	none (no result: CAL PDZ FP-2)
O=C(COC(=O)c1cccc(S(=O)(=O)NCc2ccccc2)c1)c1ccccc1	ATG4B inh 47 | PLA2 counter 55
CCOC(=O)c1[nH]c2ccc(OC)cc2c1NC(=O)c1ccc2c(c1)OCO2	none
Cc1ccc(S(=O)(=O)N[C@H](C(=O)OCC(=O)NC(=O)c2cccn2C)C(C)C)cc1	none
O=C(Nc1ccccc1Cl)C1CCN(S(=O)(=O)c2cccc3nonc23)CC1	none
O=C(NC(=S)Nc1cc(-c2nc3ccccc3[nH]2)ccc1Cl)c1ccc2c(c1)OCO2	ATG4B inh 52 | PLA2 counter 60
CC1CCCN(C(=O)Cc2cn(Cc3cccc(Cl)c3)c3ccccc23)C1 (configuration not stated)	ATG4B inh 48 | PLA2 counter 56
O=C1CN2NC(=S)N(c3ccc(Cl)cc3)C2=CN1c1ccc(Cl)cc1	none
CCOC(=O)C1=C(C)N=c2s/c(=C/c3cccc([N+](=O)[O-])c3O)c(=O)n2C1c1ccccc1 (configuration not stated)	ATG4B inh 58 | PLA2 counter inactive
Nc1nonc1C(=O)N/N=C/c1cc2c(cc1Br)OCO2	none
CCOC(=O)c1c(-n2cnnn2)sc2c1CCCC2	none (no result: CAL PDZ FP-2)
O=C(NCc1cccc(C(F)(F)F)c1)c1cc(Cl)cc(Cl)c1	ATG4B inh 52 (no result: CAL PDZ FP-2) | ATG4B conf 60 | PLA2 counter inactive
COC(=O)Nc1nc(C)c(C(=O)c2ccccc2)s1	none
CC1CC(C)CN(C(=O)c2ccc3c(c2NCCO)C(=O)c2ccccc2C3=O)C1 (configuration not stated)	ATG4B inh 59 | PLA2 counter 67
COc1cc(CCCN2CCNC[C@H]2Cc2cccc3ccccc23)cc(OC)c1OC	none
Cc1ccc(NC(=O)CCCn2c(=O)oc3ccccc32)c(O)c1	none
Cc1ccccc1-c1cc(-c2ccccc2O)n[nH]1	ATG4B inh 58 | PLA2 counter 65
CC(C)[C@H](NS(=O)(=O)c1ccccc1)C(=O)OCC(=O)Nc1ccccc1Sc1ccccc1	ATG4B inh 94 | PLA2 counter 92
Cc1cccc(Oc2ccc(NC(=O)c3ccccc3C(=O)O)cc2)c1C	ATG4B inh 69 | PLA2 counter 70
COc1cc(NS(=O)(=O)c2ccc(NC(=S)NC(=O)/C=C/c3ccco3)cc2)ncn1	ATG4B inh 56 | ATG4B conf 46 | PLA2 counter inactive
O=C(Nc1ccc(Cl)cc1)NC1CCCc2ccccc21 (configuration not stated)	ATG4B inh 68.0 | PLA2 counter 66.2
C[n+]1c(/C=C/c2ccc(O)cc2)ccc2ccccc21	none
CN(CC(=O)Nc1ccc(F)c(F)c1F)C(=O)C1CCN(C(=O)Nc2ccccc2)CC1	none
Cc1ccc(-c2[nH]c3ccccc3c2SCCNC(=O)c2cc3ccccc3oc2=O)cc1	none (no result: CAL PDZ FP-2)
O=C1C(=C(c2ccccc2)c2ccccc2)Nc2ccccc21	ATG4B inh 43 | PLA2 counter 50
O=C(Nc1c(Cl)cccc1Cl)c1cc(-c2ccco2)on1	ATG4B inh 43 | ATG4B conf 67 | PLA2 counter inactive
O=C(O)Cc1cn(Cc2cccc(Cl)c2)c2ccccc12	none
O=C(c1cccnc1)n1nc(NCc2ccccc2)nc1NCc1ccccc1	ATG4B inh 42 (no result: SR-BI DiI-HDL act, SR-BI HDL uptake) | PLA2 counter inactive
CC(=O)c1cc(Cl)ccc1OCc1cccc(S(=O)(=O)N2CCOCC2)c1	none
Cc1ccc2nc3c(c(Nc4ccc5c(c4)OCCO5)c2c1)CCC3	ATG4B inh 42.0 | ATG4B conf 64.7 | PLA2 counter inactive
CN(C)S(=O)(=O)c1cccc(NC(=O)c2ccc(NS(=O)(=O)c3cccs3)cc2)c1	none
c1ccc2cc(OCCCn3ccnc3)ccc2c1	none
N#Cc1ccc(OCC(=O)NCC2COc3ccccc3O2)cc1 (configuration not stated)	none
CCc1ccccc1NC(=S)NCCSc1ccc(Cl)cc1	ATG4B inh 66 | PLA2 counter 80
